Consider one molecule from ChEMBL document CHEMBL1148968 (J Nat Prod, 2004).

The species entered for one data set is Mus musculus. The data set can be described thus: Inhibition of C57B1/6 mouse liver mitochondrial activity in presence of succinate. In kind it is functional.
A short description of data set [1]: Inhibition of african green monkey Vero cell proliferation/viability up to 100 uM after 48 hrs by MTT assay. The data set is classed as cell-based. The conditions noted are these: chlorocebus sabaeus, Vero cells. In outline: (§1)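 Cells grown in DMEM/F12 with 10% FBS and antibiotics, seeded at 3×10^4/well, incubated 24 h at 37 °C. Compound diluted in serum-free medium, tested at 10^-9 to 10^-4 M for 48 h under normoxia. MTT added to 0.25 mg/mL final for 4 h at 37 °C, then lysed in 0.04 N HCl/isopropanol, A570 read.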
In general terms: Tetrazolium assays rely on reduction of a dye to a coloured formazan, in cell work by metabolically active cells.

In data set [2] the test system is T47D. The data set can be described thus: Reduction of human T47D cell colony formation under hypoxic condition at 1 uM by clonogenic survival assay. In kind it is functional. In outline: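 T47D cells seeded at 400 cells per 100 mm dish and allowed to adhere 4 h. Half the medium was replaced with serum-free medium containing compound. After a 30 min pretreatment, cells were held 24 h at 1% O2 (normoxic comparison run in parallel). Medium was then refreshed and cells grown 2–3 weeks under normoxia. Colonies were methanol-fixed and stained with crystal violet, and those over 50 cells counted.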

Data set [3] has as its system T47D. Kind of data set: Blockade of HIF1alpha protein expression in hypoxia-induced human T47D cells at 1 uM under 30 mins in normoxic condition followed by 4 hrs in hypoxic condition. In kind it is functional, cell-based. In outline:
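T47D nuclear HIF-1α (and HIF-1β) measured by Western blot of nuclear extracts. Exponentially grown cells were pretreated 30 min under normoxia (95% air), then held 4 h at 1% O2.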

Data set [4] is described as follows: Inhibition of electron transport pathway in C57B1/6 mouse liver mitochondria. The data set is classed as functional.
In data set [5] the test system is T47D. Kind of data set: Inhibition of human T47D cell proliferation/viability up to 100 uM after 48 hrs by MTT assay. The data set is classed as functional. The method, boiled down: as §1
In a further data set the test system is MCF7. Kind of data set: Inhibition of human MCF7 cell proliferation/viability up to 100 uM after 48 hrs by MTT assay. The data set is classed as functional. In outline: as §1
Data set [6] relates to T47D. Kind of data set: Inhibition of hypoxia-induced secreted VEGF protein level in human T47D cells at 3 uM by ELISA. The data set is classed as functional. In outline:
(§2)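 T47D cells seeded at 3.56×10^5/well in DMEM/F12 with 10% FBS and grown 24 h. Half the medium was replaced with serum-free medium containing compound. After a 30 min pretreatment, cells were held 16 h at 1% O2. VEGF in conditioned medium was measured by human VEGF ELISA and normalized to viable cell count (hemocytometer). Triplicate, mean ± SE, ANOVA/Fisher's PLSD.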
Background: An ELISA detects its analyte on a solid surface through an enzyme-linked reagent.

For data set [7], the system named is T47D. Kind of data set: Inhibition of hypoxia-induced secreted VEGF protein level in human T47D cells at 1 uM by ELISA. The data set is classed as functional. The method, boiled down: as §2
The subject of a further data set is MDA-MB-231. Kind of data set: Inhibition of human MDA-MB-231 cell proliferation/viability up to 100 uM after 48 hrs by MTT assay. In kind it is functional. The method, boiled down:
as §1

Data set [8] concerns the target T1, Hypoxia inducible factors; HIF-1-alpha, HIF-2-alpha (Homo sapiens, UniProt Q16665+Q99814). The data set can be described thus: Inhibition of hypoxia-induced HIF1 activation in human T47D cells carrying […] reporter gene measured by luciferase activity at 1.78 uM. The data set is classed as cell-based. In outline:
(§3)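 T47D cells were transiently transfected with the pTK-HRE3-luc reporter (erythropoietin HRE). They were pretreated with compound for 30 min, then held 16 h at 1% O2/5% CO2/94% N2. Luciferase activity was reported as % inhibition versus the induced control. One representative experiment, run in quadruplicate, mean ± SE.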
On the technique in general: A reporter such as luciferase makes a cellular process visible.

In data set [9] the target is T1, Hypoxia inducible factors; HIF-1-alpha, HIF-2-alpha. The data set can be described thus: Inhibition of hypoxia-induced HIF1 activation in human T47D cells carrying […] reporter gene measured by luciferase activity. In kind it is cell-based. In outline:
as §3

The subject of the next data set is SK-BR-3. Kind of data set: Inhibition of human SK-BR-3 cell proliferation/viability at 100 uM after 48 hrs by MTT assay. In kind it is functional. The conditions noted are these: SK-BR-3, 48 h. The method, boiled down:
as §1

Active and inactive are the calls of the source. The calls are words filed in the database; no cut-off is given here. Bounds are passed on as bounds.

Regarding `CC1=C[C@@H](O)C(C(C)CC[C@@H]2[C@@H](C)[C@]3(C)CC[C@@]2(C)O3)CC1` (some centres undefined) [LAURENDITERPENOL], the result in the data set filed under Mus musculus was inactive. In data set [1], the inhibition at 48 h is < 50%. In addition, the inhibition at 1 µM in the data set on T47D [2] is 50%; in the data set on T47D [7], 55%. In the data set on T47D [3], the outcome was Active. Besides, the figures for the IC50 in [4] and in data set [9] were 800 nM and 400 nM, respectively. Moreover, the “inhibition (INH)” value in the data set on T47D [5], in the data set on MCF7 and in the data set on MDA-MB-231 was <50% each time. In the data set with T47D [6], this molecule returned an inhibition at 3 µM of 80%. Also, in data set [8], the inhibition was found to be 88%. The EC50 in data set [9] worked out at 400 nM. For the same molecule, the inhibition at 100 µM in the data set with SK-BR-3 worked out at 63%.

As a reminder, the inhibition is the drop in the measured response relative to a control, in per cent. For orientation: IC50 means the concentration that inhibits the measured activity by half. One may read the EC50 as the concentration at which the effect is half-maximal.
